Laboratory results reported in ChEMBL document CHEMBL1124774, “Synthesis and biological activity of some derivatives of rifamycin P” (1990).

Key:
Escherichia coli = test: In vitro antibacterial activity of compound against Escherichia coli SKF 12140; assay type: functional
Klebsiella pneumoniae = test: In vitro antibacterial activity of compound against Klebsiella pneumoniae ISM; assay type: functional
[1] = system: Mycobacterium scrofulaceum; test: In vitro activity of compound against slowly growing Mycobacterium scrofulaceum 1292; assay type: functional
Method in brief: (§1)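 Medium was Middlebrook 7H10 agar with 2% glycerol and 10% OADC. Organisms from Loevenstein-Jensen slants were grown in 7H9 broth with 0.5% Tween and 10% OADC, adjusted to McFarland no. 1, and spotted with a multipoint inoculator. Sealed plates were incubated at 22, 30 or 37 °C for 4-20 days depending on strain.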

[2] = system: Mycobacterium scrofulaceum; test: In vitro activity of compound against slowly growing Mycobacterium scrofulaceum 1293; assay type: functional; method in brief: as §1
[3] = system: Mycobacterium scrofulaceum; test: In vitro activity of compound against slowly growing Mycobacterium scrofulaceum 1297; assay type: functional; method in brief: as §1
[4] = system: Mycobacterium scrofulaceum; test: In vitro activity of compound against slowly growing Mycobacterium scrofulaceum 1301; assay type: functional; method in brief: as §1
[5] = system: Mycolicibacterium smegmatis; test: In vitro activity of compound against rapidly growing Mycobacterium smegmatis 139; assay type: functional; method in brief: as §1
[6] = system: Mycolicibacterium smegmatis; test: In vitro activity of compound against rapidly growing Mycobacterium smegmatis 1442; assay type: functional; method in brief: as §1
[7] = system: Mycolicibacterium smegmatis; test: In vitro activity of compound against rapidly growing Mycobacterium smegmatis 31; assay type: functional; method in brief: as §1
Mycobacterium xenopi [8] = test: In vitro activity compound against slowly growing Mycobacterium xenopi 1446; assay type: functional; method in brief: as §1
Mycobacterium xenopi [9] = test: In vitro activity of compound against slowly growing Mycobacterium xenopi 554; assay type: functional; method in brief: as §1
Mycobacterium xenopi [10] = test: In vitro activity of compound against slowl growingy Mycobacterium xenopi 555; assay type: functional; method in brief: as §1
Mycolicibacterium phlei [11] = test: In vitro activity of compound against rapidly growing Mycobacterium phlei 141; assay type: functional; method in brief: as §1
Mycolicibacterium phlei [12] = test: In vitro activity of compound against rapidly growing Mycobacterium phlei 1283; assay type: functional; method in brief: as §1
Mycolicibacterium phlei [13] = test: In vitro activity of compound against rapidly growing Mycobacterium phlei 1289; assay type: functional; method in brief: as §1
Mycobacterium kansasii [14] = test: In vitro activity compound against slowly growing Mycobacterium kansasii 1298; assay type: functional; method in brief: as §1
Mycobacterium kansasii [15] = test: In vitro activity of compound against slowly growing Mycobacterium kansasii 1299; assay type: functional; method in brief: as §1
Mycobacterium marinum [16] = test: In vitro activity of compound against slowly growing Mycobacterium marinum 1388; assay type: functional; method in brief: as §1
Mycobacterium marinum [17] = test: In vitro activity of compound against slowly growing Mycobacterium marinum 1390; assay type: functional; method in brief: as §1
Mycobacterium marinum [18] = test: In vitro activity of compound against slowly growing Mycobacterium marinum 1391; assay type: functional; method in brief: as §1
[19] = system: Mycolicibacterium fortuitum; test: In vitro activity of compound against rapidly growing Mycobacterium fortuitum 114; assay type: functional; method in brief: as §1
[20] = system: Mycolicibacterium fortuitum; test: In vitro activity of compound against rapidly growing Mycobacterium fortuitum 1285; assay type: functional; method in brief: as §1
[21] = system: Mycolicibacterium fortuitum; test: In vitro activity of compound against rapidly growing Mycobacterium fortuitum 1287; assay type: functional; method in brief: as §1
[22] = system: Mycolicibacterium fortuitum; test: In vitro activity compound against rapidly growing Mycobacterium fortuitum 1302; assay type: functional; method in brief: as §1
[23] = system: Mycolicibacterium fortuitum; test: In vitro activity of compound against rapidly growing Mycobacterium fortuitum 140; assay type: functional; method in brief: as §1
[24] = system: Mycolicibacterium fortuitum; test: In vitro activity compound against rapidly growing Mycobacterium fortuitum 1440; assay type: functional; method in brief: as §1
[25] = system: Mycolicibacterium fortuitum; test: In vitro activity of compound against rapidly growing Mycobacterium fortuitum 646; assay type: functional; method in brief: as §1
[26] = system: Mycolicibacterium fortuitum; test: In vitro activity of compound against rapidly growing Mycobacterium fortuitum 726; assay type: functional; method in brief: as §1
Mycobacterium gordonae [27] = test: In vitro activity of compound against slowly growing Mycobacterium gordonae 1294; assay type: functional; method in brief: as §1
Mycobacterium gordonae [28] = test: In vitro activity of compound against slowly growing Mycobacterium gordonae 1441; assay type: functional; method in brief: as §1
Mycobacterium kansasii [29] = test: In vitro activity compound against slowly growing Mycobacterium kansasii 1291; assay type: functional; method in brief: as §1
[30] = system: Mycolicibacterium flavescens; test: In vitro activity of compound against rapidly growing Mycobacterium flavescens 1284; assay type: functional; method in brief: as §1
[31] = system: Mycolicibacterium flavescens; test: In vitro activity of compound against rapidly growing Mycobacterium flavescens 1286; assay type: functional; method in brief: as §1
Mycobacterium marinum [32] = test: In vitro activity of compound against slowly growing Mycobacterium marinum 1392; assay type: functional; method in brief: as §1
Mycobacterium marinum [33] = test: In vitro activity of compound against slowly growing Mycobacterium marinum 1393; assay type: functional; method in brief: as §1
Mycobacterium marinum [34] = test: In vitro activity of compound against slowly growing Mycobacterium marinum 1394; assay type: functional; method in brief: as §1
Mycobacterium marinum [35] = test: In vitro activity of compound against slowly growing Mycobacterium marinum 1447; assay type: functional; method in brief: as §1
Mycobacterium avium [36] = test: 50% inhibition of the 20 Mycobacterium (MAC) avium complex clinical isolates; assay type: functional
Method in brief: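 Agar-dilution MICs, 2-fold dilutions over 128-0.0001 μg/mL, on Middlebrook 7H10 agar with 2% glycerol and 10% OADC. Organisms from Loevenstein-Jensen slants were grown in 7H9 broth with 0.5% Tween and 10% OADC, adjusted to McFarland no. 1, and spotted with a multipoint inoculator. Plates were sealed and incubated at 22, 30 or 37 °C for 4-20 days depending on strain.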

Neisseria gonorrhoeae = test: In vitro antibacterial activity of compound against Neisseria gonorrhoeae ISM 68/126; assay type: functional
Pseudomonas aeruginosa = test: In vitro antibacterial activity of compound against Pseudomonas aeruginosa ATCC 10145; assay type: functional
Method in brief: (§2)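 Twofold microdilution MIC in Iso-Sensitest broth over 128-0.0001 µg/mL. Inoculum was 10^4 cfu/mL, with incubation at 37 °C for 18-24 h.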

Proteus vulgaris = test: In vitro antibacterial activity of compound against Proteus vulgaris X19H ATCC 881; assay type: functional
[37] = system: Staphylococcus epidermidis; test: In vitro antibacterial activity of compound against Staphylococcus epidermidis ATCC 12228; assay type: functional; method in brief: as §2
Streptococcus pyogenes [38] = test: Inhibitory concentration of compound against Streptococcus pyogenus septicemia in the mouse, administarted in OS route; assay type: functional
Method in brief: (§3)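 Male and female CD1 mice (18-22 g) were infected ip with S. pyogenes C203, with the challenge set so untreated mice died within 48 h. Groups of five received a single treatment immediately after infection. ED50 was calculated from the percentage surviving at each dose on day 10.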

Streptococcus pyogenes [39] = test: Inhibitory concentration of compound against Streptococcus pyogenus septicemia in the mouse, administarted in subcutaneous route; assay type: functional; settings: sc; method in brief: as §3
Streptococcus pyogenes [40] = test: Minimum inhibitory concentration of compound against Streptococcus pyogenus septicemia in the mouse; assay type: functional
Streptococcus pyogenes [41] = test: In vitro antibacterial activity of compound against Streptococcus pyogenes C 203 SKF 13400; assay type: functional
Method in brief: (§4)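 Streptococcal MICs were run by twofold microdilution in Todd-Hewitt broth over 128-0.0001 µg/mL. Inoculum was 10^4 cfu/mL, with incubation at 37 °C for 18-24 h.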

Staphylococcus aureus = test: In vitro antibacterial activity of compound against Staphylococcus aureus Tour L 165; assay type: functional; method in brief: as §2
Streptococcus pneumoniae = test: In vitro antibacterial activity of compound against Streptococcus pneumoniae UC 41; assay type: functional; method in brief: as §4
Enterococcus faecalis = test: In vitro antibacterial activity of compound against Streptococcus faecalis ATCC 7080.; assay type: functional; method in brief: as §2
[42] = system: Mycolicibacterium fortuitum; test: In vitro activity of compound against rapidly growing Mycobacterium fortuitum 645; assay type: functional; method in brief: as §1
Haemophilus influenzae = test: In vitro antibacterial activity of compound against Haemophilus influenzae ATCC 19418; assay type: functional
Mycobacterium xenopi [43] = test: In vitro activity of compound against slowly growing Mycobacterium xenopi 556; assay type: functional; method in brief: as §1
Mycobacterium avium [44] = test: 90% inhibition of the 20 Mycobacterium avium complex (MAC) clinical isolates
Mycobacteroides chelonae = test: In vitro activity of compound against rapidly growing Mycobacterium chelonae 1443
Mycobacterium avium [45] = test: Minimum inhibitory concentration of compound against 20 Mycobacterium avium complex (MAC) clinical isolates

CCN(CC)c1nc2c(s1)c1c(O)c3c(O)c(C)c4c(c32)C(=O)C(C)(O/C=C/C(OC)C(C)C(OC(C)=O)C(C)C(O)C(C)C(O)C(C)/C=C/C=C(/C)C(=O)N1)O4 (stereo not given)
1.23 mg/kg: ED50 (Streptococcus pyogenes [38])
0.5 µg/mL: MIC (Mycobacterium gordonae [27]) | MIC (Neisseria gonorrhoeae) | MIC (Haemophilus influenzae) | MIC (Mycobacterium avium [45])
0.032 µg/mL: MIC [1] | MIC (Mycolicibacterium phlei [11])
> 128 µg/mL: MIC (Mycobacteroides chelonae)
32 µg/mL: MIC (Escherichia coli) | MIC (Klebsiella pneumoniae) | MIC [25] | MIC [26] | MIC [30] | MIC (Proteus vulgaris)
1 µg/mL: MIC (Mycobacterium marinum [18]) | MIC (Mycobacterium marinum [32]) | MIC (Mycobacterium marinum [33]) | MIC (Mycobacterium marinum [34]) | MIC (Mycobacterium marinum [35])
16 µg/mL: MIC [19] | MIC [20] | MIC [23] | MIC [24]
8 µg/mL: MIC [5] | MIC [6] | MIC [7] | MIC (Pseudomonas aeruginosa)
4 µg/mL: MIC (Mycobacterium xenopi [8]) | MIC (Mycobacterium xenopi [10]) | MIC (Mycobacterium marinum [17]) | MIC (Mycobacterium xenopi [43])
0.25 µg/mL: MIC (Mycobacterium kansasii [14]) | MIC [31]
0.135 µg/mL: MIC (Streptococcus pyogenes [40])
2 µg/mL: MIC [4] | MIC (Mycobacterium xenopi [9]) | MIC (Mycolicibacterium phlei [13]) | MIC (Mycobacterium kansasii [15]) | MIC (Mycobacterium marinum [16]) | MIC [21] | MIC [22] | MIC (Mycobacterium gordonae [28]) | MIC (Mycobacterium kansasii [29]) | MIC50 (Mycobacterium avium [36]) | MIC (Enterococcus faecalis) | MIC [42] | MIC90 (Mycobacterium avium [44])
1.62 mg/kg: ED50 (Streptococcus pyogenes [39])
0.063 µg/mL: MIC [3] | MIC [37] | MIC (Streptococcus pneumoniae)
0.125 µg/mL: MIC [2] | MIC (Mycolicibacterium phlei [12]) | MIC (Streptococcus pyogenes [41]) | MIC (Staphylococcus aureus)
